Bounds are passed on as bounds.

Data set [1] in a line: Half life in rat plasma at 10 uM up to 360 mins by LC-MS/MS analysis. Format: ADME, cell-free. The essentials: (§1)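 Plasma incubated in duplicate at 37 °C with 10 µM test compound (1% methanol; from 1 mM methanol stock). Samples taken at 0, 15, 30, 60, 120, 240 and 360 min and quenched with 9 volumes of ice-cold methanol containing 500 nM internal standard, then centrifuged. Analyte/IS area ratios were quantified by LC-MS/MS as % remaining versus T0. t1/2 = −0.693/k, with k from the slope of log % remaining versus time.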

The nature of data set [2]: Half life in human plasma at 10 uM up to 360 mins by LC-MS/MS analysis. Format: ADME, cell-free. The essentials: as §1
The target of data set [3] is T1, Liver carboxylesterase 1 (Homo sapiens, UniProt P23141).
T1 sequence (P23141 whole entry): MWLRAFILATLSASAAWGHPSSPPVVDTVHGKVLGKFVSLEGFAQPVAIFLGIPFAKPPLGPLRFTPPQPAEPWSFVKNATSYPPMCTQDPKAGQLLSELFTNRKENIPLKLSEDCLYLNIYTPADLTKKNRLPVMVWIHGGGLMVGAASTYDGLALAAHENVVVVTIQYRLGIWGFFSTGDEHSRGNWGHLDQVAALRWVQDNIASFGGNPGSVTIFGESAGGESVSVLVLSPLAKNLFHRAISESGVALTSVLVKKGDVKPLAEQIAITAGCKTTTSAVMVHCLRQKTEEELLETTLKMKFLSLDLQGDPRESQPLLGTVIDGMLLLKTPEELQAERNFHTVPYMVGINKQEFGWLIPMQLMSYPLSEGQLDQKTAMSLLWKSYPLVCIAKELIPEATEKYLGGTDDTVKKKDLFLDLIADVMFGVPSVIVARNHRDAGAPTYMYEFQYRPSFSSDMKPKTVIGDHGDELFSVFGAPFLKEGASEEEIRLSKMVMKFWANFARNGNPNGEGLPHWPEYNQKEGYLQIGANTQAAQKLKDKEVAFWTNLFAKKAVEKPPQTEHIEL
The experiment in a line: Drug metabolism assessed as human CES1-mediated compound hydrolysis after 6 hrs. Format: ADME.

In data set [4] the target is T2, Liver carboxylesterase 1 (Mus musculus, UniProt Q8VCC2).
T2 sequence (Q8VCC2 whole entry): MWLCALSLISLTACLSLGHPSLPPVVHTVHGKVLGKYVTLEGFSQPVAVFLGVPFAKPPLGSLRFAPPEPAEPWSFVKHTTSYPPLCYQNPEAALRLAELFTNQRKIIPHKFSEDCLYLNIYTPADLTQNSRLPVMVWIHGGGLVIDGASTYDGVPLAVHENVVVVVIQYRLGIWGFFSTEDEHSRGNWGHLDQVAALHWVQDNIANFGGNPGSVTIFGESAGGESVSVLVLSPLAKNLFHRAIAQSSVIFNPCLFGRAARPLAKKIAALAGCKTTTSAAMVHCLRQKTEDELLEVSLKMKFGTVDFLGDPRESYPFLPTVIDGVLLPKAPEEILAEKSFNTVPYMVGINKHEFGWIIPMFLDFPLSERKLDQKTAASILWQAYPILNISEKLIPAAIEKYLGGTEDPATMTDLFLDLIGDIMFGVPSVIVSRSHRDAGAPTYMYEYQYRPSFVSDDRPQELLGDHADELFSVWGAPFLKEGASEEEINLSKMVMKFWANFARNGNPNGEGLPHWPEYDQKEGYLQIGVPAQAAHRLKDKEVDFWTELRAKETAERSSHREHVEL
The experiment in a line: Drug metabolism assessed as mouse CES1-mediated compound hydrolysis after 6 hrs. It is filed as ADME.

The next data set deals with Plasma. Briefly: Stability in rat plasma at 10 uM up to 360 mins in presence of EDTA by LC-MS/MS analysis. It is filed as ADME, cell-free. The settings on record: 6 h. In a few lines: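 Rat plasma incubated in duplicate at 37 °C with 10 µM test compound (1% methanol), plus either 1 mM DTNB (11) or 0.5 mM EDTA (12). Duplicate controls used methanol in place of the inhibitor. Samples taken from 0 to 360 min and quenched with 9 volumes of cold methanol containing internal standard. Remaining compound measured by LC-MS/MS relative to T0.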

Broadly, the half-life is how long it takes for the measured level to halve. A low value points to fast loss. Take `O=C(CCC(=O)Nc1ccccc1)NO`: the half-life at 10 µM in data set [1] is 0.43 h; in data set [2], 2.4 h. Further, the Drug metabolism entry at Liver carboxylesterase 1 [3] and at Liver carboxylesterase 1 [4] was “Metabolite_Detected” throughout.

As for `CC(CCc1ccccc1)C(=O)NO` (stereo not drawn), the half-life at 10 µM in data set [1] and in data set [2] was over 6 h in each case.

Take `O=C(CCCCc1ccccc1)NO`: the half-life at 10 µM in data set [1] was 0.9 to 0.93 h; in data set [2] it was over 6 h. Also, the Stability result in the data set with Plasma is “Unstable”.

For `O=C(NO)C(CCc1ccccc1)Cc1ccccc1` (stereo not drawn), the half-life at 10 µM in data set [1] and in data set [2] was over 6 h throughout.

On to `O=C(CCCCCCc1ccccc1)NO`, for which the half-life at 10 µM in data set [1] and in data set [2] was over 6 h throughout.

Take `O=C(CCC1CCCCC1)NO`: the half-life at 10 µM is 0.06 h in data set [1] and over 6 h in data set [2]. Moreover, the Drug metabolism entry on Liver carboxylesterase 1 [3] and on Liver carboxylesterase 1 [4] was “Metabolite_Detected” throughout.

Turning to `O=C(CNCCc1ccccc1)NO`, the half-life at 10 µM in data set [1] is 0.5 h; in data set [2], over 6 h. Also, the Stability entry in the data set with Plasma was “Unstable”.

On to `O=C(CC12CC3CC(CC(C3)C1)C2)NO`, for which the half-life at 10 µM in data set [1] and in data set [2] was over 6 h each time.

On to `CCCCc1nc2cc(/C=C/C(=O)NO)ccc2n1CCN(CC)CC` [PRACINOSTAT], for which the half-life at 10 µM in data set [1] and in data set [2] was over 6 h in each case.

Take `O=C(NO)C1CCN(C(=O)c2ccccc2)C1` (stereo not drawn): the half-life at 10 µM in data set [1] and in data set [2] was over 6 h throughout.

Consider `O=C(CNC(=O)Cc1ccccc1)NO`, for which the half-life at 10 µM in data set [1] is 0.29 h; in data set [2], over 6 h. In addition, the Stability entry in the data set with Plasma is recorded as “Unstable”.

On to `O=C(NO)C(Cc1ccccc1)C(=O)NCc1ccncc1` (stereo not drawn), for which the half-life at 10 µM in data set [1] was 3.3 h; in data set [2], over 6 h. In addition, the Stability result in the data set with Plasma is on record as “Unstable”.

For `O=C(NO)[C@H](Cc1ccccc1)NS(=O)(=O)c1ccccc1`, the results for the half-life at 10 µM in data set [1] and in data set [2] were 0.1 h and over 6 h, respectively. Also, the Stability result with Plasma is listed as “Unstable”.

For `O=C(NO)C1(NS(=O)(=O)c2ccccc2)CCOCC1`, the half-life at 10 µM in data set [1] and in data set [2] was over 6 h in each case.

For `O=C(NO)C(Cc1ccccc1)C(=O)NCc1ccccc1` (stereo not drawn), the half-life at 10 µM was 0.8 h in data set [1] and over 6 h in data set [2]. Moreover, the Stability entry in the data set on Plasma is reported as “Unstable”. The Drug metabolism result at Liver carboxylesterase 1 [3] and on Liver carboxylesterase 1 [4] was “Metabolite_Detected” in each case.

Regarding `CS(=O)(=O)C(CCc1ccccc1)(Cc1ccccc1)C(=O)NO` (stereo not drawn), the half-life at 10 µM in data set [1] and in data set [2] was over 6 h in each case.

As to `CC(C)(C(=O)NO)C(=O)NCc1ccccc1`, the half-life at 10 µM in data set [1] and in data set [2] was over 6 h throughout.

Turning to `C[C@H](NCc1ccccc1)C(=O)NO`, the half-life at 10 µM in data set [1] and in data set [2] was over 6 h each time.

For `CC(C(=O)NO)C(=O)NCc1ccccc1` (stereo not drawn), the half-life at 10 µM in data set [1] and in data set [2] was over 6 h each time.

In the case of `CC(C(=O)NO)C(=O)NCc1ccc(F)cc1` (stereo not drawn), the half-life at 10 µM in data set [1] and in data set [2] was over 6 h in each case.

As for `O=C(CCNC(=O)c1ccccc1)NO`, the half-life at 10 µM is 2.5 h in data set [1] and over 6 h in data set [2]. In addition, in the data set with Plasma, the Stability entry is reported as “Unstable”.

As to `O=C(NCC(C(=O)NO)N1CCCCC1)c1ccccc1` (stereo not drawn), the half-life at 10 µM is 0.4 h in data set [1] and over 6 h in data set [2]. The Stability entry in the data set with Plasma was “Unstable”.

For `O=C(CCNCc1ccccc1)NO`, the half-life at 10 µM is 2.1 h in data set [1] and over 6 h in data set [2]. Besides, the Stability result in the data set on Plasma is “Unstable”.

Turning to `O=C(NO)[C@@H](Cc1ccccc1)N(Cc1ccccc1)S(=O)(=O)c1ccccc1`, the half-life at 10 µM in data set [1] and in data set [2] was over 6 h in each case.

Turning to `O=C(NO)C(Cc1ccncc1)C(=O)NCc1ccccc1` (stereo not drawn), the half-life at 10 µM was 4.5 h in data set [1] and over 6 h in data set [2]. Besides, in the data set on Plasma, the Stability entry is given as “Unstable”.

Consider `CC(C)[C@H](C(=O)NO)N(Cc1ccccc1)S(=O)(=O)c1ccccc1`, for which the half-life at 10 µM in data set [1] and in data set [2] was over 6 h throughout.

As to `O=C(NO)[C@H](Cc1ccccc1)NCc1ccccc1`, the half-life at 10 µM was 1.8 h in data set [1] and over 6 h in data set [2]. Besides, the Stability entry in the data set with Plasma is “Unstable”.

On to `O=C(CC1CCCCC1)NO`, for which the half-life at 10 µM in data set [1] and in data set [2] was over 6 h each time.

With `O=C(NO)C(CCc1ccccc1)S(=O)(=O)c1ccccc1` (stereo not drawn), the half-life at 10 µM in data set [1] and in data set [2] was over 6 h in each case.

Turning to `O=C(NO)C1(C(=O)NCc2ccccc2)CC1`, the half-life at 10 µM in data set [1] and in data set [2] was over 6 h throughout.

For `O=C(CCCC1CCCCC1)NO`, the half-life at 10 µM in data set [1] is 0.05 h; in data set [2], over 6 h. Also, the Drug metabolism entry on Liver carboxylesterase 1 [3] and at Liver carboxylesterase 1 [4] was “Metabolite_Detected” throughout.

Turning to `O=C(NO)C1Cc2ccccc2CN1S(=O)(=O)c1ccccc1` (stereo not drawn), the results for the half-life at 10 µM in data set [1] and in data set [2] were 0.7 h and over 6 h, respectively. In addition, the Stability entry in the data set on Plasma was “Unstable”.

As for `O=C(CCCCCc1ccccc1)NO`, the half-life at 10 µM in data set [1] is 4.5 h; in data set [2], over 6 h. In addition, the Stability entry in the data set with Plasma is “Unstable”.

As for `CC(CCc1ccccc1)(C(=O)NO)S(=O)(=O)c1ccccc1` (stereo not drawn), the half-life at 10 µM in data set [1] and in data set [2] was over 6 h each time.

For `O=C(CNCc1ccccc1)NO`, the results for the half-life at 10 µM in data set [1] and in data set [2] were 3.6 h and over 6 h, respectively. Besides, the Stability entry in the data set with Plasma is given as “Unstable”.

With `O=C(CC(=O)NCc1ccc(F)cc1)NO`, the half-life at 10 µM in data set [1] and in data set [2] was over 6 h in each case.

Turning to `CC(Cc1ccccc1)(C(=O)NO)C(=O)NCc1ccccc1` (stereo not drawn), the half-life at 10 µM in data set [1] was 1.5 h; in data set [2] it was over 6 h. The Stability result in the data set on Plasma is on record as “Unstable”.

In the case of `O=C(CNC(=O)c1ccccc1)NO`, the half-life at 10 µM in data set [1] was 0.58 h; in data set [2] it was over 6 h. For the same molecule, in the data set with Plasma, the Stability result is recorded as “Unstable”.

Take `O=C(/C=C/c1ccc(Cl)cc1Cl)NO` [CINNAMIC ACID HYDROXAMATE]: the half-life at 10 µM in data set [1] and in data set [2] was over 6 h throughout.

With `CC(Cc1ccccc1)(C(=O)NO)C(=O)NCc1ccc(F)cc1` (stereo not drawn), in the data set on Plasma, the Stability result is “Unstable”.

As to `O=C(/C=C/c1ccc(S(=O)(=O)Nc2ccccc2)cc1)NO`, the half-life at 10 µM in data set [1] and in data set [2] was over 6 h throughout.

Regarding `O=C(CC(=O)Nc1ccccc1)NO`, the half-life at 10 µM in data set [1] and in data set [2] was over 6 h throughout.

In the case of `O=C(C=C(c1ccccc1)c1ccccc1)NO`, the half-life at 10 µM in data set [1] and in data set [2] was over 6 h in each case. For the same molecule, the Drug metabolism result at Liver carboxylesterase 1 [3] and at Liver carboxylesterase 1 [4] was “Metabolite_Detected” in each case.

In the case of `O=C(N[C@@H](CO)C(=O)NO)c1ccc(-c2ccccc2)cc1`, the half-life at 10 µM in data set [1] and in data set [2] was over 6 h in each case.

Regarding `O=C(CC(=O)NCc1ccccc1)NO`, the half-life at 10 µM in data set [1] and in data set [2] was over 6 h throughout.

With `O=C(NO)C(Cc1ccccc1)C(=O)NCc1ccc(F)cc1` (stereo not drawn), in the data set with Plasma, the Stability entry is listed as “Unstable”.

On to `O=C(/C=C/c1ccc(-c2ccccc2)cc1)NO`, for which the half-life at 10 µM in data set [1] and in data set [2] was over 6 h throughout.

For the origin of these results see ChEMBL document CHEMBL4028870, “Controlling Plasma Stability of Hydroxamic Acids: A MedChem Toolbox” (J Med Chem, 2017).
